Reference: ChEMBL document CHEMBL3124742, “Synthesis and biological evaluation of new carbohydrate-substituted indenoisoquinoline topoisomerase I inhibitors and improved syntheses of the experimental anticancer agents indotecan (LMP400) and indimitecan (LMP776)” (J Med Chem, 2014)
The source made the active and inactive calls. The rule behind the calls is not given here.

Columns and labels:
[1] = biological target: Tyrosyl-DNA phosphodiesterase 1 (Homo sapiens, UniProt Q9NUW8); assay: Inhibition of recombinant TDP1 (unknown origin) using N14Y as substrate after 15 mins by PAGE analysis
Chain of Tyrosyl-DNA phosphodiesterase 1 (Q9NUW8 whole entry): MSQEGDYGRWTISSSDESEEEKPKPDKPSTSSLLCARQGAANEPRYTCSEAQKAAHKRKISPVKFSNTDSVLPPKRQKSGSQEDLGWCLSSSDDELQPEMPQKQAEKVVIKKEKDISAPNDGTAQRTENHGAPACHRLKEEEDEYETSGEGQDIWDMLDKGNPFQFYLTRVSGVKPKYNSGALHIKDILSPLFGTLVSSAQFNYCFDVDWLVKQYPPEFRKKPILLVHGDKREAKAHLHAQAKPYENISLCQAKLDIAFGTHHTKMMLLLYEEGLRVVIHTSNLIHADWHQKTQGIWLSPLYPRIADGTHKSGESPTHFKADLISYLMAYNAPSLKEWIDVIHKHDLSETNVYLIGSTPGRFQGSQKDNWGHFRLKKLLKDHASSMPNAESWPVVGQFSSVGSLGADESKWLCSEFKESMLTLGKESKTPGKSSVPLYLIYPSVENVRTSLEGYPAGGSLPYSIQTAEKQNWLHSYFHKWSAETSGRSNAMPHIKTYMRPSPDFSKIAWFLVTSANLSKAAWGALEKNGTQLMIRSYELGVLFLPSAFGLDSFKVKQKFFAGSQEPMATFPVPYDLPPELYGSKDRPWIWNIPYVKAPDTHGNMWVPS
Outline: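 Substrate is a 5'-[32P]-labelled single-stranded oligonucleotide with a 3'-phosphotyrosine (N14Y). It is incubated with 5 pM recombinant TDP1 ± test compound for 15 min at room temperature. Read-out is a gel.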

[2] = Cytotoxicity against human NCI60 cells assessed as cell growth at 10 uM relative to vehicle-treated control; type: functional; details: read-out: Activity
Outline: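 NCI-60 one-dose screen: roughly 60 human cancer cell lines exposed to 10^-5 M (10 μM) compound. Value is growth percent of treated cells relative to vehicle-treated control, averaged across the panel.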

[3] = biological target: T1, DNA topoisomerase 1 (Homo sapiens) (UniProt P11387); assay: Inhibition of recombinant topoisomerase-1 (unknown origin) assessed as inhibition of 3'-[32P]-labeled DNA cleavage at 0.1 to 100 uM after 20 mins by PAGE analysis relative to control
T1 sequence (whole entry): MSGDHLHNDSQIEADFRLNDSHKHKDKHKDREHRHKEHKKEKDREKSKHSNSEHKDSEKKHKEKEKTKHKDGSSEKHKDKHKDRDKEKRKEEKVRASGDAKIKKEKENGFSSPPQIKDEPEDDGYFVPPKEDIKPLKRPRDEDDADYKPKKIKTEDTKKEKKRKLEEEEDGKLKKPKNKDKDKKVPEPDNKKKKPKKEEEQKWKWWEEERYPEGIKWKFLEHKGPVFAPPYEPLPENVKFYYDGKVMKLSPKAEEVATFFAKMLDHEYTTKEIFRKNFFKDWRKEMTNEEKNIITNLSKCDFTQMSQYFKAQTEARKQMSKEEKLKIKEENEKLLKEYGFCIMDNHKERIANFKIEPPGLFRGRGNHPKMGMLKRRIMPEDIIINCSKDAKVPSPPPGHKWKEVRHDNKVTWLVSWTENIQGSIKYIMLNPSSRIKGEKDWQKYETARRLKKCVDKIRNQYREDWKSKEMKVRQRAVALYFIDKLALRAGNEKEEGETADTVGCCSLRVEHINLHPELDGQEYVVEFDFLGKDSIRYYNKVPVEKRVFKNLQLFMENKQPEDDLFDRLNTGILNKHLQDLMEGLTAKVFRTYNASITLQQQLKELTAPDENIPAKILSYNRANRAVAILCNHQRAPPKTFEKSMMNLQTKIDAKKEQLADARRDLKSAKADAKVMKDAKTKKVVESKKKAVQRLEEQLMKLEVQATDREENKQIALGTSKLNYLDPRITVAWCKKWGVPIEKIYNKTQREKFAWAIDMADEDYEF

[4] = Growth inhibition of human SF539 cells; type: functional; details: SF-539
Outline: (§1)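 NCI-60 five-dose testing, 10^-8 to 10^-4 M, given only to compounds with significant growth inhibition in the 10 μM one-dose screen. Five-dose assay may be repeated.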

DU-145 = assay: Growth inhibition of human DU145 cells; type: functional; outline: as §1
SN12C = assay: Growth inhibition of human SN12C cells; type: functional; outline: as §1
OVCAR-3 = assay: Growth inhibition of human OVCAR3 cells; type: functional; outline: as §1
MCF7 = assay: Growth inhibition of human MCF7 cells; type: functional; outline: as §1
HOP-62 = assay: Growth inhibition of human HOP62 cells; type: functional; outline: as §1
HCT-116 = assay: Growth inhibition of human HCT116 cells; type: functional; outline: as §1
UACC-62 = assay: Growth inhibition of human UACC62 cells; type: functional; outline: as §1

Row | SMILES | IC50 [1] [µM] | inhibition [3] | GI50 (DU-145) [µM] | GI50 (OVCAR-3) [µM] | GI50 (MCF7) [µM] | GI50 (HCT-116) [µM] | growth at 10 µM [2] [%] | GI50 [4] [µM] | GI50 (SN12C) [µM] | GI50 (HOP-62) [µM] | GI50 (UACC-62) [µM]
1 | O=C1c2ccccc2-c2c1c1ccc([N+](=O)[O-])cc1c(=O)n2C[C@H](O)[C@@H](O)[C@H](O)CO | – | Active | 0.457 | 0.407 | 0.096 | 0.141 | -14.6 | 0.214 | 0.295 | 0.363 | –
2 | O=C1c2ccccc2-c2c1c1ccc([N+](=O)[O-])cc1c(=O)n2C[C@H](O)[C@H](O)[C@H](O)CO | > 111 | Active | 0.55 | 0.525 | 0.145 | 0.219 | -27.5 | 0.234 | 0.38 | 0.407 | –
3 | O=C1c2ccccc2-c2c1c1ccc([N+](=O)[O-])cc1c(=O)n2C[C@@H](O)[C@@H](O)[C@H](O)[C@H](O)CO | – | Active | > 100 | 5.25 | 0.724 | – | 73.2 | 3.39 | – | > 100 | 3.47
4 | COc1cc2c3c(n(C[C@H](O)CO)c(=O)c2cc1OC)-c1cc2c(cc1C3=O)OCO2 | > 111 | Active | 0.034 | 0.048 | 0.01 | 0.021 | 7.1 | 0.025 | 0.03 | 0.028 | 0.017
5 | COc1cc2c3c(n(C[C@H](O)[C@@H](O)[C@H](O)CO)c(=O)c2cc1OC)-c1cc2c(cc1C3=O)OCO2 | > 111 | Active | 0.138 | 0.096 | 0.034 | 0.059 | 5.32 | 0.021 | 0.085 | 0.027 | 0.052
6 | O=C1c2ccccc2-c2c1c1ccc([N+](=O)[O-])cc1c(=O)n2C[C@@H](O)[C@H](O)[C@H](O)CO | – | Active | 3.16 | 1.7 | 0.912 | 1.35 | -9.21 | 1.45 | – | 1.91 | –
7 | COc1cc2c3c(n(C[C@@H]4O[C@H](CO)[C@@H](O)[C@H](O)[C@H]4O)c(=O)c2cc1OC)-c1cc2c(cc1C3=O)OCO2 | – | 50% | – | – | – | – | 97.7 | – | – | – | –
8 | COc1cc2c3c(n(C[C@H](O)[C@H](O)[C@H](O)CO)c(=O)c2cc1OC)-c1cc2c(cc1C3=O)OCO2 | – | 75% | 0.479 | 0.022 | 0.059 | 0.148 | 46.9 | 0.028 | 0.229 | 0.251 | 0.062
9 | COc1cc2c3c(n(C[C@@H](O)[C@@H](O)[C@H](O)CO)c(=O)c2cc1OC)-c1cc2c(cc1C3=O)OCO2 | > 111 | Active | 2.51 | 0.794 | 0.079 | 0.891 | 34.7 | 0.214 | 0.457 | 0.676 | 0.195
10 | COc1cc2c3c(n(CC(O)CO)c(=O)c2cc1OC)-c1cc2c(cc1C3=O)OCO2 (racemic) | > 111 | Active | 0.036 | 0.052 | 0.021 | 0.026 | 27.1 | 0.023 | 0.035 | 0.031 | –
11 | O=C1c2ccccc2-c2c1c1ccc([N+](=O)[O-])cc1c(=O)n2C[C@@H]1O[C@H](CO)[C@@H](O)[C@H](O)[C@H]1O | – | 50% | – | – | – | – | 77.4 | – | – | – | –
12 | COc1cc2c3c(n(C[C@@H](O)[C@H](O)[C@H](O)CO)c(=O)c2cc1OC)-c1cc2c(cc1C3=O)OCO2 | > 111 | 75% | 50.1 | 50.1 | 0.148 | 0.355 | 52.8 | 0.174 | 0.234 | 50.1 | 0.155

Further lines, with some results ahead:

Row | IC50 [1] [µM] | inhibition [3] | GI50 (DU-145) [µM] | GI50 (OVCAR-3) [µM] | GI50 (MCF7) [µM] | GI50 (HCT-116) [µM] | SMILES | growth at 10 µM [2] [%] | GI50 [4] [µM] | GI50 (SN12C) [µM] | GI50 (HOP-62) [µM] | GI50 (UACC-62) [µM]
13 | > 111 | Active | – | – | – | – | COc1cc2c3c(n(C[C@@H](O)[C@@H](O)[C@H](O)[C@H](O)CO)c(=O)c2cc1OC)-c1cc2c(cc1C3=O)OCO2 | 79.5 | – | – | – | –
14 | > 111 | Active | 9.55 | 6.03 | 2.95 | – | O=C1c2ccccc2-c2c1c1ccc([N+](=O)[O-])cc1c(=O)n2C[C@H](O)[C@@H](O)[C@@H](O)[C@H](O)CO | 51.5 | 2.57 | 4.27 | 5.13 | –
15 | > 111 | Active | 0.04 | – | 0.029 | 0.036 | COc1cc2c3c(n(C[C@@H](O)CO)c(=O)c2cc1OC)-c1cc2c(cc1C3=O)OCO2 | 31.6 | 0.032 | 0.037 | 0.036 | –
16 | – | 50% | – | – | – | – | COc1cc2c3c(n(C[C@H](O)[C@@H](O)[C@@H](O)[C@H](O)CO)c(=O)c2cc1OC)-c1cc2c(cc1C3=O)OCO2 | 82.3 | – | – | – | –
17 | > 111 | 75% | – | – | – | – | COc1cc2c3c(n(C[C@H](O)[C@@H](O)[C@H](O)[C@H](O)CO)c(=O)c2cc1OC)-c1cc2c(cc1C3=O)OCO2 | 87.5 | – | – | – | –
18 | > 111 | 75% | 0.427 | 0.398 | 0.056 | 0.138 | O=C1c2ccccc2-c2c1c1ccc([N+](=O)[O-])cc1c(=O)n2C[C@@H](O)CO | -27 | 0.309 | 0.38 | 0.347 | –
19 | – | Active | 3.47 | 2.14 | 0.501 | 1.2 | O=C1c2ccccc2-c2c1c1ccc([N+](=O)[O-])cc1c(=O)n2C[C@@H](O)[C@@H](O)[C@H](O)CO | -16.1 | 1.74 | 2.69 | – | 1.1
20 | > 111 | 75% | 0.363 | 0.479 | 0.06 | 0.138 | O=C1c2ccccc2-c2c1c1ccc([N+](=O)[O-])cc1c(=O)n2CC(O)CO (racemic) | -17.5 | 0.339 | 0.355 | 0.324 | –
